Tests used:
Format in all cases: functional
CAKI-1 = assay: Growth inhibition of human Caki1 cells at 10 uM after 48 hrs by coulter counter method; details: CAKI-1, 48 h, read-out: GI
In short: (§1)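 NCI 60-cell-line panel, single dose. Compound dissolved first in DMSO, then diluted in phosphate-buffered saline so that every final dilution held under 1% DMSO. Duplicate wells received cells at 6 × 10⁴ cells/ml. Controls held PBS/DMSO at the same dilution. Plates were incubated 48 h at 37 °C under 5% CO₂. Cells were then diluted 10-fold in saline and counted on a Coulter counter, with counts corrected for the dilution. Results are given as percent growth inhibition.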

A498 = assay: Growth inhibition of human A498 cells at 10 uM after 48 hrs by coulter counter method; details: A498, 48 h, read-out: GI; in short: as §1
BT-549 = assay: Growth inhibition of human BT549 cells at 10 uM after 48 hrs by coulter counter method; details: BT-549, 48 h, read-out: GI; in short: as §1
A549 = assay: Growth inhibition of human A549 cells at 10 uM after 48 hrs by coulter counter method; details: A549, 48 h, read-out: GI; in short: as §1
UO-31 = assay: Growth inhibition of human UO31 cells at 10 uM after 48 hrs by coulter counter method; details: UO-31, 48 h, read-out: GI; in short: as §1
CCRF-CEM = assay: Growth inhibition of human CCRF-CEM cells at 10 uM after 48 hrs by coulter counter method; details: read-out: GI; in short: as §1
SK-MEL-2 = assay: Growth inhibition of human SK-MEL-2 cells at 10 uM after 48 hrs by coulter counter method; details: SK-MEL-2, 48 h, read-out: GI; in short: as §1
786-0 = assay: Growth inhibition of human 786-0 cells at 10 uM after 48 hrs by coulter counter method; details: 786-0, 48 h, read-out: GI; in short: as §1
NCI-H23 = assay: Growth inhibition of human NCI-H23 cells at 10 uM after 48 hrs by coulter counter method; details: NCI-H23, 48 h, read-out: GI; in short: as §1
TK-10 = assay: Growth inhibition of human TK10 cells at 10 uM after 48 hrs by coulter counter method; details: TK-10, 48 h, read-out: GI; in short: as §1
SNB-19 = assay: Growth inhibition of human SNB19 cells at 10 uM after 48 hrs by coulter counter method; details: SNB-19, 48 h, read-out: GI; in short: as §1
U-251 = assay: Growth inhibition of human U251 cells at 10 uM after 48 hrs by coulter counter method; details: U-251, 48 h, read-out: GI; in short: as §1
NCI-H226 = assay: Growth inhibition of human NCI-H226 cells at 10 uM after 48 hrs by coulter counter method; details: NCI-H226, 48 h, read-out: GI; in short: as §1
SF-268 = assay: Growth inhibition of human SF268 cells at 10 uM after 48 hrs by coulter counter method; details: SF-268, 48 h, read-out: GI; in short: as §1
UACC-62 = assay: Growth inhibition of human UACC62 cells at 10 uM after 48 hrs by coulter counter method; details: UACC-62, 48 h, read-out: GI; in short: as §1
SF-295 = assay: Growth inhibition of human SF295 cells at 10 uM after 48 hrs by coulter counter method; details: SF-295, 48 h, read-out: GI; in short: as §1
SR = assay: Growth inhibition of human SR cells at 10 uM after 48 hrs by coulter counter method; details: read-out: GI; in short: as §1
HCT-116 = assay: Growth inhibition of human HCT116 cells at 10 uM after 48 hrs by coulter counter method; details: HCT-116, 48 h, read-out: GI; in short: as §1
T47D = assay: Growth inhibition of human T47D cells at 10 uM after 48 hrs by coulter counter method; details: read-out: GI; in short: as §1
LOX IMVI = assay: Growth inhibition of human LOXIMVI cells at 10 uM after 48 hrs by coulter counter method; details: read-out: GI; in short: as §1
NCI-H322M = assay: Growth inhibition of human NCI-H322M cells at 10 uM after 48 hrs by coulter counter method; details: read-out: GI; in short: as §1
SN12C = assay: Growth inhibition of human SN12C cells at 10 uM after 48 hrs by coulter counter method; details: read-out: GI; in short: as §1
EKVX = assay: Growth inhibition of human EKVX cells at 10 uM after 48 hrs by coulter counter method; details: read-out: GI; in short: as §1
MOLT-4 = assay: Growth inhibition of human MOLT4 cells at 10 uM after 48 hrs by coulter counter method; details: MOLT-4, 48 h, read-out: GI; in short: as §1
M14 = assay: Growth inhibition of human M14 cells at 10 uM after 48 hrs by coulter counter method; details: M14, 48 h, read-out: GI; in short: as §1
Malme-3M = assay: Growth inhibition of human MALME-3M cells at 10 uM after 48 hrs by coulter counter method; details: read-out: GI; in short: as §1
UACC-257 = assay: Growth inhibition of human UACC257 cells at 10 uM after 48 hrs by coulter counter method; details: UACC-257, 48 h, read-out: GI; in short: as §1
ACHN = assay: Growth inhibition of human ACHN cells at 10 uM after 48 hrs by coulter counter method; details: read-out: GI; in short: as §1
MDA-MB-468 = assay: Growth inhibition of human MDA-MB-468 cells at 10 uM after 48 hrs by coulter counter method; details: MDA-MB-468, 48 h, read-out: GI; in short: as §1
IGROV-1 = assay: Growth inhibition of human IGROV1 cells at 10 uM after 48 hrs by coulter counter method; details: IGROV-1, 48 h, read-out: GI; in short: as §1
SNB-75 = assay: Growth inhibition of human SNB75 cells at 10 uM after 48 hrs by coulter counter method; details: SNB-75, 48 h, read-out: GI; in short: as §1
HCT-15 = assay: Growth inhibition of human HCT15 cells at 10 uM after 48 hrs by coulter counter method; details: HCT-15, 48 h, read-out: GI; in short: as §1
SK-MEL-28 = assay: Growth inhibition of human SK-MEL-28 cells at 10 uM after 48 hrs by coulter counter method; details: SK-MEL-28, 48 h, read-out: GI; in short: as §1
HT-29 = assay: Growth inhibition of human HT-29 cells at 10 uM after 48 hrs by coulter counter method; details: HT-29, 48 h, read-out: GI; in short: as §1
K562 = assay: Growth inhibition of human K562 cells at 10 uM after 48 hrs by coulter counter method; details: K562, 48 h, read-out: GI; in short: as §1
HL-60(TB) = assay: Growth inhibition of human HL-60(TB) cells at 10 uM after 48 hrs by coulter counter method; details: HL-60, 48 h, read-out: GI
In short: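 Single-dose screen on the NCI 60-line panel (leukemia subpanel). Compound is dissolved in DMSO and diluted in PBS, with final DMSO below 1%. Duplicate wells hold 6 × 10⁴ cells/ml at 37 °C, 5% CO₂, for 48 h. Cells are counted by Coulter counter after 10-fold saline dilution. Read-out is percent growth versus PBS/DMSO controls, expressed as % growth inhibition.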

SK-MEL-5 = assay: Growth inhibition of human SK-MEL-5 cells at 10 uM after 48 hrs by coulter counter method; details: SK-MEL-5, 48 h, read-out: GI; in short: as §1
NCI/ADR-RES = assay: Growth inhibition of human NCI/ADR-RES cells at 10 uM after 48 hrs by coulter counter method; details: read-out: GI; in short: as §1
MDA-MB-435 = assay: Growth inhibition of human MDA-MB-435 cells at 10 uM after 48 hrs by coulter counter method; details: MDA-MB-435, 48 h, read-out: GI; in short: as §1
PC-3 = assay: Growth inhibition of human PC3 cells at 10 uM after 48 hrs by coulter counter method; details: PC-3, 48 h, read-out: GI; in short: as §1
MCF7 = assay: Growth inhibition of human MCF7 cells at 10 uM after 48 hrs by coulter counter method; details: MCF7, 48 h, read-out: GI; in short: as §1
OVCAR-8 = assay: Growth inhibition of human OVCAR8 cells at 10 uM after 48 hrs by coulter counter method; details: OVCAR-8, 48 h, read-out: GI; in short: as §1
KM12 = assay: Growth inhibition of human KM12 cells at 10 uM after 48 hrs by coulter counter method; details: KM12, 48 h, read-out: GI; in short: as §1
NCI-H522 = assay: Growth inhibition of human NCI-H522 cells at 10 uM after 48 hrs by coulter counter method; details: NCI-H522, 48 h, read-out: GI; in short: as §1

`NC1=CC(N)=NC2SC(c3ccc(Cl)cc3)=NN12` (centres undefined) was tested. Which inhibition of growth at 10 µM (CAKI-1) did it give?
Its inhibition of growth at 10 µM is less than 10%.

And the inhibition of growth at 10 µM (A498)?
Its inhibition of growth at 10 µM is less than 10%.

And the inhibition of growth at 10 µM (BT-549)?
Its inhibition of growth at 10 µM is less than 10%.

What about the inhibition of growth at 10 µM (A549) of the same compound?
Its inhibition of growth at 10 µM is less than 10%.

And the inhibition of growth at 10 µM (UO-31)?
Its inhibition of growth at 10 µM is 21.9%.

What about the inhibition of growth at 10 µM (CCRF-CEM) of the same compound?
The inhibition of growth at 10 µM was less than 10%.

What about the inhibition of growth at 10 µM (SK-MEL-2) of the same compound?
The inhibition of growth at 10 µM was 27.5%.

And the inhibition of growth at 10 µM (786-0)?
Its inhibition of growth at 10 µM is less than 10%.

What about the inhibition of growth at 10 µM (NCI-H23) of the same compound?
Its inhibition of growth at 10 µM is less than 10%.

What about the inhibition of growth at 10 µM (TK-10) of the same compound?
The inhibition of growth at 10 µM was less than 10%.

What about the inhibition of growth at 10 µM (SNB-19) of the same compound?
Its inhibition of growth at 10 µM is less than 10%.

What about the inhibition of growth at 10 µM (U-251) of the same compound?
Its inhibition of growth at 10 µM is less than 10%.

What about the inhibition of growth at 10 µM (NCI-H226) of the same compound?
Its inhibition of growth at 10 µM is 13.1%.

And the inhibition of growth at 10 µM (SF-268)?
The inhibition of growth at 10 µM was less than 10%.

What about the inhibition of growth at 10 µM (UACC-62) of the same compound?
The inhibition of growth at 10 µM was less than 10%.

What about the inhibition of growth at 10 µM (SF-295) of the same compound?
The inhibition of growth at 10 µM was less than 10%.

And the inhibition of growth at 10 µM (SR)?
Its inhibition of growth at 10 µM is 19.9%.

And the inhibition of growth at 10 µM (HCT-116)?
Its inhibition of growth at 10 µM is less than 10%.

What about the inhibition of growth at 10 µM (T47D) of the same compound?
Its inhibition of growth at 10 µM is less than 10%.

And the inhibition of growth at 10 µM (LOX IMVI)?
Its inhibition of growth at 10 µM is less than 10%.

And the inhibition of growth at 10 µM (NCI-H322M)?
The inhibition of growth at 10 µM was less than 10%.

What about the inhibition of growth at 10 µM (SN12C) of the same compound?
The inhibition of growth at 10 µM was less than 10%.

What about the inhibition of growth at 10 µM (EKVX) of the same compound?
Its inhibition of growth at 10 µM is less than 10%.

What about the inhibition of growth at 10 µM (MOLT-4) of the same compound?
The inhibition of growth at 10 µM was 20.6%.

What about the inhibition of growth at 10 µM (M14) of the same compound?
Its inhibition of growth at 10 µM is less than 10%.

What about the inhibition of growth at 10 µM (Malme-3M) of the same compound?
Its inhibition of growth at 10 µM is less than 10%.

What about the inhibition of growth at 10 µM (UACC-257) of the same compound?
The inhibition of growth at 10 µM was less than 10%.

What about the inhibition of growth at 10 µM (ACHN) of the same compound?
Its inhibition of growth at 10 µM is less than 10%.

And the inhibition of growth at 10 µM (MDA-MB-468)?
Its inhibition of growth at 10 µM is less than 10%.

And the inhibition of growth at 10 µM (IGROV-1)?
The inhibition of growth at 10 µM was 22.3%.

What about the inhibition of growth at 10 µM (SNB-75) of the same compound?
Its inhibition of growth at 10 µM is less than 10%.

What about the inhibition of growth at 10 µM (HCT-15) of the same compound?
Its inhibition of growth at 10 µM is less than 10%.

What about the inhibition of growth at 10 µM (SK-MEL-28) of the same compound?
The inhibition of growth at 10 µM was 17.4%.

What about the inhibition of growth at 10 µM (HT-29) of the same compound?
Its inhibition of growth at 10 µM is 11.8%.

What about the inhibition of growth at 10 µM (K562) of the same compound?
The inhibition of growth at 10 µM was 26.9%.

And the inhibition of growth at 10 µM (HL-60(TB))?
The inhibition of growth at 10 µM was 34.1%.

And the inhibition of growth at 10 µM (SK-MEL-5)?
The inhibition of growth at 10 µM was less than 10%.

What about the inhibition of growth at 10 µM (NCI/ADR-RES) of the same compound?
Its inhibition of growth at 10 µM is less than 10%.

And the inhibition of growth at 10 µM (MDA-MB-435)?
The inhibition of growth at 10 µM was less than 10%.

And the inhibition of growth at 10 µM (PC-3)?
The inhibition of growth at 10 µM was 14.3%.

And the inhibition of growth at 10 µM (MCF7)?
Its inhibition of growth at 10 µM is less than 10%.

And the inhibition of growth at 10 µM (OVCAR-8)?
The inhibition of growth at 10 µM was less than 10%.

And the inhibition of growth at 10 µM (KM12)?
The inhibition of growth at 10 µM was less than 10%.

What about the inhibition of growth at 10 µM (NCI-H522) of the same compound?
Its inhibition of growth at 10 µM is 19.9%.
